# Measurements reported in the M2OR odorant receptor database.
# Molecular target: T1, OR2J2 (Homo sapiens) (UniProt O76002)
# T1 sequence (whole entry): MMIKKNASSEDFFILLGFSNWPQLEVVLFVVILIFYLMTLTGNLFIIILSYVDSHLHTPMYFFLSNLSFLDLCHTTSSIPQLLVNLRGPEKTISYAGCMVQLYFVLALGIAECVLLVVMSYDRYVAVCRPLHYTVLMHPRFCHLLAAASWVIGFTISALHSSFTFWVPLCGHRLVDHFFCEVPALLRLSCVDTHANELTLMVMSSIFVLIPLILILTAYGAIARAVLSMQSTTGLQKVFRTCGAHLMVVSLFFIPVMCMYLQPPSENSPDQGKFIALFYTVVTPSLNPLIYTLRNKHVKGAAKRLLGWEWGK
# Settings: stereoisomer not certain
# Summary of the method: (§1)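 Each receptor–molecule pair is labelled responsive or non-responsive (inactive) according to whether the original authors judged the measured signal statistically different from baseline. The data were taken from the main text and supplementary material of published papers and checked for typos and inconsistencies. Assay methods differed by source, with transient luciferase assays in mammalian cell lines being common.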
# 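Also: active if original authors judged signal statistically different from baseline.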
row,Structure (SMILES),odorant receptor agonist call
1,CCC(=O)O,inactive
2,CCCCCCCCCO,active
3,CCCCCOC(=O)CCCCC,inactive
4,CCCCCCCCO,active
5,CC(C)=CCCC(C)=CCO,inactive
6,CCCCCCOC(C)=O,inactive
7,CCCCCCCC(C)=O,inactive
8,CCCCCCC(=O)[O-].[H+],inactive
9,COc1cc(C(=O)O)ccc1O,inactive
10,CCCCCC=O,inactive
11,C=CCOC(=O)CCCCCC,inactive
12,CCOC(=O)C(C)C,inactive
13,CCCCC(=O)O,inactive
14,CC(=O)OCC=C(C)C,inactive
15,O=C(c1ccccc1)c1ccccc1,inactive
16,CCCCCCCCCCO,active
17,CC(=O)Oc1ccccc1,inactive
18,CCCC(C)=O,inactive
19,CCCCC(=O)CC,inactive
20,CCCCCCCC(=O)[O-].[H+],inactive
21,CC(=O)OCc1ccccc1,inactive
22,CCCCCCO,inactive
23,CCCCCC1=C(C)CCC1=O,inactive
24,CCCCCCCCCC(=O)[O-].[H+],inactive

# Molecular target: T2, OR2L13 (Homo sapiens) (UniProt Q8N349)
# T2 sequence (whole entry): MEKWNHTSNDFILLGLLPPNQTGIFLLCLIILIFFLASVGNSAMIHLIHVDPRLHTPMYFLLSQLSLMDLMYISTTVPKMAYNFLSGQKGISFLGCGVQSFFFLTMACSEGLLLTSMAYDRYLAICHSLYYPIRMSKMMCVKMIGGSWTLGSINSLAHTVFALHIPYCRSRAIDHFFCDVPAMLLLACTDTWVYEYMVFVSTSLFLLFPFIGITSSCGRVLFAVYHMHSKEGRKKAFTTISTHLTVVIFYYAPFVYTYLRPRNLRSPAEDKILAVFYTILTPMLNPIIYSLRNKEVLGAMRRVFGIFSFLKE
# Settings: stereoisomer not certain
# Summary of the method: as §1
row,Structure (SMILES),odorant receptor agonist call
1,CCC(=O)O,inactive
2,CCCCCCCCCC(=O)OC,inactive
3,CCCCCCCCCCCCCCC(=O)O,inactive
4,CCCCCCCCO,inactive
5,CC(C)=CCCC(C)=CCO,inactive
6,CCC(O)CC,inactive
7,COc1ccc2[nH]cc(CCNC(C)=O)c2c1,inactive
8,CCCCCCC(=O)[O-].[H+],inactive
9,CC(O)C(=O)[O-].[H+] (stereo unspecified),inactive
10,CCCCCCCCCCCC(=O)O,inactive
11,CCCO,inactive
12,CCCC(=O)CC,inactive
13,CCCCCCCCCCCCO,active
14,CCCCCCCC(=O)OC,inactive
15,CCCCC(=O)C(C)=O,inactive
16,Cc1ccc(C(C)C)cc1,inactive

# Molecular target: T3, OR2M3 (Homo sapiens) (UniProt Q8NG83)
# T3 sequence (whole entry): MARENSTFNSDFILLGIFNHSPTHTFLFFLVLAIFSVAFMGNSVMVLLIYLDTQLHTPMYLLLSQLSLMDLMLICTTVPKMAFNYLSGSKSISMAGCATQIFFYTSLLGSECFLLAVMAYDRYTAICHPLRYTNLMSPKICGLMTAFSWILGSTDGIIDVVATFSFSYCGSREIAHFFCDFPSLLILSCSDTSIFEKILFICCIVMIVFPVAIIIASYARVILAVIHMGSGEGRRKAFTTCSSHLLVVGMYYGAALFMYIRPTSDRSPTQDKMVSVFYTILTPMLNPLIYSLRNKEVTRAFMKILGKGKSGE
# Settings: stereoisomer not certain
# Summary of the method: as §1
row,Structure (SMILES),odorant receptor agonist call
1,CCC(=O)O,inactive
2,CCCCCCCCCO,inactive
3,CC(C)=CCCC(C)=CCO,inactive
4,CCCCCCOC(C)=O,inactive
5,CCCCCCCC(C)=O,inactive
6,CCCCCC=O,inactive
7,CCOC(=O)C(C)C,inactive
8,CCCCC(=O)O,inactive
9,CCCCCCCC(=O)[O-].[H+],inactive
10,CCCCCCO,inactive
11,CCCCCCCCCC(=O)[O-].[H+],inactive
